Laboratory results: article PMC4433755 (Clinical cancer research : an official journal of the …, 2015)
pIC50: −log10 of the molar value. Values belong to the molecule of their own block, whether it stands above or below them.

Key:
[1] = system: metabolism of JNJ-38877605 in human 12000×g liver supernatant; assay type: in vitro ADME; details: 5 μM 3H-JNJ-38877605, human 12000×g liver supernatant
Procedure, shortened: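 5 μM 3H-labelled test compound incubated with human 12000×g liver supernatant, with and without specific inhibitors of aldehyde oxidase/CYP2C8 or of CYP-450. Metabolites identified by LC-MS and quantified via the 3H label. Read-out is % inhibition of formation of each metabolite and of summed metabolite formation.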

[2] = target: c-Met Kinase; details: read-out: IC50 for c-Met Kinase in vitro; cited from earlier work
[3] = metabolite formation in human liver microsomes; assay type: in vitro ADME; details: 5 μM 3H-JNJ-38877605, 120 min
Procedure, shortened: (§1)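 Radiolabelled (3H) test compound was incubated with human liver subcellular fractions (microsomes or 12000 ×g supernatant). Metabolites were identified by LC-MS and quantified only where a reference standard or 3H label existed. Parallel incubations included specific inhibitors, quercetin (aldehyde oxidase/CYP2C8) or 1-aminobenzotriazole (CYP-450). Results were expressed as % inhibition of metabolite formation.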

[4] = 1-month non-GLP toxicology study in male rabbit, post-mortem kidney changes; assay type: in vivo; details: 1-month dosing; for Basophilia, corticotubular with basement membrane thickening, incidence / Dilatation, collecting ducts with amorphous material, incidence / Dilation, corticotubular, extending towards cortex, incidence / Fibrosis, cortical, incidence / Hypertrophy, corticotubular; with spicules and multinucleated cells, incidence: N 4
[5] = phase I first-in-human dose escalation study, toxicity; assay type: in vivo
[6] = plasma metabolite profiling, rabbit; assay type: in vivo; details: 3H-JNJ-38877605 100 mg/kg, at about Cmax (1-4 h)
[7] = plasma metabolite profiling, man; assay type: in vivo, human; details: 60 mg, at about Cmax (1-4 h)
[8] = system: Fms; details: of 246 kinases tested; cited from earlier work
[9] = pharmacokinetics in humans, phase I study; assay type: in vivo, human; details: patients
Procedure, shortened: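 Patients received oral test compound once daily in 21-day cycles: 60 mg starting dose, with 10-40 mg OD levels added later. Blood was sampled at pre-specified times from cycle 1 day 1. Parent and N-desmethyl metabolite M2 were quantified in plasma. Cmax, tmax, t1/2, AUC and terminal elimination rate were calculated.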

[10] = plasma metabolite profiling, dog; assay type: in vivo; details: 3H-JNJ-38877605 2.5 mg/kg, at about Cmax (1-4 h)
[11] = metabolite formation in human liver 12000 ×g supernatant; assay type: in vitro ADME; details: 5 μM 3H-JNJ-38877605, 120 min
Procedure, shortened: as §1

[12] = plasma metabolite profiling, rat; assay type: in vivo; details: 3H-JNJ-38877605 2.5 mg/kg, at about Cmax (1-4 h)
[13] = group 2: 50 mg/kg 3/week (150 mg/kg/week)
[14] = group 3: 100 mg/kg 1/week (100 mg/kg/week)
[15] = group 4: 200 mg/kg 1/week (200 mg/kg/week)
[16] = group 5: 100 mg/kg 3/week (300 mg/kg/week)
[17] = group 6: 50 mg/kg 1/day (350 mg/kg/week)

- % inhibition of metabolite formation, M1/M2 [1]: 58%
- % inhibition of metabolite formation, M3 [1]: 1%
- % inhibition of metabolite formation, M4 [1]: 70%
- % inhibition of metabolite formation, UD (sum of all metabolite formation) [1]: 19%
Compound: Nn1nnc2ccccc21 [1-aminobenzotriazole]

Compound: Cn1cc(-c2ccc3nnc(C(F)(F)c4ccc5ncccc5c4)n3n2)cn1 [JNJ-38877605]
- pIC50 [2]: 8.33
- formation of metabolites after incubation of JNJ-38877605 [3]: 12.8
- Dilatation, collecting ducts with amorphous material, animals graded minimal [4, 13]: 3
- Dilatation, collecting ducts with amorphous material, animals graded moderate [4, 13]: 0
- Dilatation, collecting ducts with amorphous material, animals graded slight [4, 13]: 0
- Kidney weights, fold change vs control [4, 13]: ×0.93 fold
- Basophilia, corticotubular with basement membrane thickening, incidence [4, 13]: 2
- Dilatation, collecting ducts with amorphous material, incidence [4, 13]: 3
- Dilation, corticotubular, extending towards cortex, incidence [4, 13]: 0
- Fibrosis, cortical, incidence [4, 13]: 0
- Hypertrophy, corticotubular; with spicules and multinucleated cells, incidence [4, 13]: 1
- Dilatation, collecting ducts with amorphous material, animals graded minimal [4, 14]: 1
- Dilatation, collecting ducts with amorphous material, animals graded moderate [4, 14]: 0
- Dilatation, collecting ducts with amorphous material, animals graded slight [4, 14]: 3
- Basophilia, corticotubular with basement membrane thickening, incidence [4, 14]: 2
- Dilatation, collecting ducts with amorphous material, incidence [4, 14]: 4
- Dilation, corticotubular, extending towards cortex, incidence [4, 14]: 0
- Fibrosis, cortical, incidence [4, 14]: 0
- Hypertrophy, corticotubular; with spicules and multinucleated cells, incidence [4, 14]: 3
- Dilatation, collecting ducts with amorphous material, animals graded minimal [4, 15]: 0
- Dilatation, collecting ducts with amorphous material, animals graded moderate [4, 15]: 1
- Dilatation, collecting ducts with amorphous material, animals graded slight [4, 15]: 3
- Dilation, corticotubular, extending towards cortex, animals graded minimal [4, 15]: 2
- Dilation, corticotubular, extending towards cortex, animals graded slight [4, 15]: 1
- Fibrosis, cortical, animals graded minimal [4, 15]: 0
- Fibrosis, cortical, animals graded slight [4, 15]: 1
- Kidney weights, fold change vs control [4, 15]: ×1.20 fold
- Basophilia, corticotubular with basement membrane thickening, incidence [4, 15]: 4
- Dilatation, collecting ducts with amorphous material, incidence [4, 15]: 4
- Dilation, corticotubular, extending towards cortex, incidence [4, 15]: 3
- Fibrosis, cortical, incidence [4, 15]: 1
- Hypertrophy, corticotubular; with spicules and multinucleated cells, incidence [4, 15]: 4
- Dilatation, collecting ducts with amorphous material, animals graded minimal [4, 16]: 1
- Dilatation, collecting ducts with amorphous material, animals graded moderate [4, 16]: 1
- Dilatation, collecting ducts with amorphous material, animals graded slight [4, 16]: 2
- Dilation, corticotubular, extending towards cortex, animals graded minimal [4, 16]: 2
- Dilation, corticotubular, extending towards cortex, animals graded slight [4, 16]: 1
- Fibrosis, cortical, animals graded minimal [4, 16]: 2
- Fibrosis, cortical, animals graded slight [4, 16]: 0
- Kidney weights, fold change vs control [4, 16]: ×1.13 fold
- Basophilia, corticotubular with basement membrane thickening, incidence [4, 16]: 3
- Dilatation, collecting ducts with amorphous material, incidence [4, 16]: 4
- Dilation, corticotubular, extending towards cortex, incidence [4, 16]: 3
- Fibrosis, cortical, incidence [4, 16]: 2
- Hypertrophy, corticotubular; with spicules and multinucleated cells, incidence [4, 16]: 4
- Dilatation, collecting ducts with amorphous material, animals graded minimal [4, 17]: 0
- Dilatation, collecting ducts with amorphous material, animals graded moderate [4, 17]: 2
- Dilatation, collecting ducts with amorphous material, animals graded slight [4, 17]: 2
- Dilation, corticotubular, extending towards cortex, animals graded minimal [4, 17]: 2
- Dilation, corticotubular, extending towards cortex, animals graded slight [4, 17]: 1
- Fibrosis, cortical, animals graded minimal [4, 17]: 1
- Fibrosis, cortical, animals graded slight [4, 17]: 1
- Basophilia, corticotubular with basement membrane thickening, incidence [4, 17]: 4
- Dilatation, collecting ducts with amorphous material, incidence [4, 17]: 4
- Dilation, corticotubular, extending towards cortex, incidence [4, 17]: 3
- Fibrosis, cortical, incidence [4, 17]: 2
- Hypertrophy, corticotubular; with spicules and multinucleated cells, incidence [4, 17]: 4
- patients with grade 1 SCr increase ([5]; 40 mg OD): 2/3
- serum creatinine (SCr) increase, CTCAE grade ([5]; 60 mg OD, all 5 subjects, asymptomatic): Grade 1
- time to SCr increase after start of treatment ([5]; 60 mg OD, in 4 patients): 2 to 3 days
- glomerular filtration rate by Cr51 measurement ([5]; 1 patient, 40 mg cohort, cycle 1 day 21 (98 pre-treatment)): 45 ml/min/1.73m^2
- decrease of glomerular filtration rate by Cr51 measurement ([5]; 1 patient, 40 mg cohort, pre-treatment to cycle 1 day 21): > 50%
- renal toxicity ([5]; 10 and 20 mg OD): no indication of renal toxicity
- concentration in plasma [6]: 22836 ngeq/ml
- concentration in plasma [7]: 111 ngeq/ml
- selectivity for c-Met kinase relative to the next most potently inhibited kinase (Fms) [8]: > 833 fold
- accumulation after 21 days ([9]; oral OD): virtually no accumulation
- plasma half-life ([9]; oral): short
- time of Cmax after ingestion ([9]; oral): 1.5 to 4 h
- concentration in plasma [10]: 575 ngeq/ml
- formation of metabolites after incubation of JNJ-38877605 [11]: 26.0
- concentration in plasma [12]: 1466 ngeq/ml

- % inhibition of metabolite formation, M1/M2 [1]: 75%
- % inhibition of metabolite formation, M3 [1]: 94%
- % inhibition of metabolite formation, M4 [1]: 73%
- % inhibition of metabolite formation, UD (sum of all metabolite formation) [1]: 112%
Compound: O=c1c(O)c(-c2ccc(O)c(O)c2)oc2cc(O)cc(O)c12 [Quercetin]

- concentration in plasma [6]: 6388 ngeq/ml
- concentration in plasma [7]: 3 ngeq/ml
- concentration in plasma [10]: 31 ngeq/ml
- concentration in plasma [12]: 136 ngeq/ml
Compound: FC(F)(c1ccc2ncccc2c1)c1nnc2ccc(-c3cn[nH]c3)nn12 [M2]
